21 compounds from ChEMBL document CHEMBL1130978, “Discovery of FR115092: a novel antinephritic agent” (1998) can be followed below.

The subject of the first experiment is Mus musculus. The experiment can be described thus: Compound was tested for the inhibition of proteinuria in the graft-versus-host disease (GVHD) in mice at 100 mg/kg p.o.; 9/10 mice died. The note with it: route oral. It is filed as functional.
In the case of `Nc1ccc([S+]([O-])c2ccncc2)cc1` (stereo not given), the inhibition in vivo (usually the percentage by which the read-out fell short of the control) at 100 mg/kg is below 50%.

For another experiment, the system named is Mus musculus. The experiment is described as follows: Compound was tested for the inhibition of proteinuria in the graft-versus-host disease (GVHD) in mice at 100 mg/kg p.o.; 8/10 mice died. As to conditions: route oral. It is filed as functional.
`Nc1ncc([S+]([O-])c2ccncc2)s1` (stereo not given) came in with an inhibition in vivo at 100 mg/kg of 100%.

A further experiment relates to Mus musculus. The experiment can be described thus: Antinephritic activity on chronic graft-versus-host disease (GVHD) in mice at 32 mg/kg p.o. It is filed as functional. The note with it: route oral. The procedure, abridged:
(§1)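 Chronic GVHD induced in 6-week-old female ([…] x DBA/2)F1 mice by two injections of DBA/2 spleen cells (5 x 10^7 cells each), given 5 days apart. Oral dosing once daily for 8 weeks, starting 3 days after the second injection. Urinary albumin measured after the last dose by single radial immunodiffusion with rabbit anti-mouse serum albumin antiserum. Ten mice per group. Value reported as % inhibition of proteinuria.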
`Nc1ccc(S(=O)(=O)c2ccc(N)cc2)cc1` [DAPSONE]: the inhibition in vivo at 32 mg/kg was below 50%.

For the compound `Nc1ncc(S(=O)(=O)c2ccccn2)s1`, testing at 32 mg/kg gave an inhibition in vivo of 29%.

The subject of the next experiment is Mus musculus. The experiment is described as follows: Antinephritic activity on chronic graft-versus-host disease (GVHD) in mice at 10 mg/kg p.o. Format: functional. The note with it: route oral. The procedure, abridged:
as §1
For the compound `Nc1ccc(S(=O)(=O)c2ccc(N)cc2)cc1` [DAPSONE], the inhibition in vivo at 10 mg/kg is below 50%.

For `Nc1ncc(S(=O)(=O)c2ccccn2)s1`, testing at 10 mg/kg gave an inhibition in vivo of 63%.

The test system of the next experiment is Mus musculus. The experiment is described as follows: Inhibition of proteinuria in the graft-versus-host disease mice following 100 mg/kg p.o. administration. Format: functional. The note with it: route oral. An outline of the steps: as §1
Compound `Nc1ccc(S(=O)(=O)c2ccc(N)cc2)cc1` [DAPSONE] gave an inhibition in vivo at 100 mg/kg of 95%.

With `Nc1ncc(S(=O)(=O)c2ccccn2)s1`, the inhibition in vivo at 100 mg/kg stood at 92%.

In turn, `Nc1ccc([S+]([O-])c2ccc(N)cc2)cc1` showed an inhibition in vivo at 100 mg/kg of 95%.

`Nc1ccc(NC(=O)c2ccc(N)cc2)cc1` displayed an inhibition in vivo at 100 mg/kg below 50%.

Regarding `NC(=O)Nc1ccc(C(=O)c2ccc(N)cc2)cc1`, the inhibition in vivo at 100 mg/kg is below 50%.

Consider `Nc1ccc(C(=O)c2cccc(N)c2)cc1`, for which the inhibition in vivo at 100 mg/kg was below 50%.

On to `Cc1cc(C(=O)c2ccc(N)cc2)ccc1N`, for which 100 mg/kg produced 100% inhibition in vivo.

In turn, `Nc1ccc([S+]([O-])c2ncccn2)cc1` (stereo not given) displayed an inhibition in vivo at 100 mg/kg of 99%.

For `Nc1ncc(Sc2ccccn2)s1`, the inhibition in vivo at 100 mg/kg stood at 90%.

`Nc1ccc(C(=O)c2ccncc2)cc1` yielded an inhibition in vivo at 100 mg/kg of 89%.

With `Nc1ccc(NS(=O)(=O)c2ccc(N)cc2)cc1`, the inhibition in vivo at 100 mg/kg was determined as 54%.

For the compound `Nc1ncc([S+]([O-])c2ccccn2)s1` (stereo not given), the inhibition in vivo at 100 mg/kg is 98%.

With `Cn1ccnc1[S+]([O-])c1ccc(N)cc1` (stereo not given), the inhibition in vivo at 100 mg/kg was below 50%.

The compound `Nc1ccc(C(=O)c2ccc(N)cc2)cc1` registered an inhibition in vivo at 100 mg/kg of 95%.

Consider `Cc1cc(C(=O)c2ccc(N)cc2)cc(C)c1N`, for which the inhibition in vivo at 100 mg/kg was found to be 99%.

Regarding `Nc1ccc(Sc2ccc(N)cc2)cc1` [4,4'-THIODIANILINE], at 100 mg/kg the inhibition in vivo was 70%.

In turn, `Nc1ccc(Oc2ccc(N)cc2)cc1` showed an inhibition in vivo at 100 mg/kg of 93%.

Regarding `Nc1ccc([S+]([O-])c2cnc(N)s2)cc1` (stereo not given), the inhibition in vivo at 100 mg/kg came out at 79%.

For `CS(=O)(=O)Nc1ccc(C(=O)c2ccc(N)cc2)cc1`, the inhibition in vivo at 100 mg/kg was below 50%.
